pKd: −log10 of the molar value.
Key:
[1] = test system: Mycobacterium tuberculosis; test: Inhibition of Bio-A overexpressed in Mycobacterium tuberculosis in presence of anhydrotetracycline after 9 days
How it was run: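 BioA-overexpressing or BioA-underexpressing Mtb strains were pregrown in Sauton's with 1 μM biotin, washed twice, and seeded at OD580 0.03 in biotin-free medium with 200 ng/mL anhydrotetracycline to set BioA expression. Compounds were tested at 0.2–50 μM final at 37 °C. OD580 was read after 9 days. MIC is the concentration giving 50% inhibition. Triplicate, two biological replicates.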

[2] = Binding affinity to N-terminally His-tagged Mycobacterium tuberculosis BioA overexpressed in Escherichia coli by ITC method
How it was run: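 BioA loaded with PLP by adding 1 mM PLP after size exclusion, then buffer-exchanged into 25 mM HEPES pH 7.5, 50 mM NaCl. Titrated at 25 °C: 10 μM BioA, ligand 100 μM with DMSO matched, 2 μL injections 150 s apart, 750 rpm. First injection discarded; dilution heats corrected; curve fit gives KA, KD = 1/KA. Triplicate, mean ± standard error.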

Row | SMILES | MIC50 [1] [µM] | pKd [2] | MIC90 [1] [µM]
1 | CCCCCC(=O)N1CCN(c2ccc(C(C)=O)cc2)CC1 | 47.6 | – | –
2 | CC(=O)c1ccc(N2CCN(C(=O)c3cscn3)CC2)cc1 | > 50 | – | –
3 | O=C(c1cccc(Cl)c1)N1CCN(c2ccc([N+](=O)[O-])cc2)CC1 | 20.9 | – | –
4 | N#Cc1ccc(N2CCN(C(=O)c3cccc(Cl)c3)CC2)cc1 | 45.9 | – | –
5 | O=C(c1cccc(Cl)c1)N1CCN(c2ccc3c(c2)COC3)CC1 | > 50 | – | –
6 | CC(=O)c1ccc(N2CCN(C(=O)c3ccc4c(c3)OCCO4)CC2)cc1 | > 50 | – | –
7 | CC(=O)c1ccc(N2CCN(C(=O)c3cccnc3)CC2)cc1 | > 50 | – | –
8 | O=C1OCc2cc(N3CCN(C(=O)c4cccc(Cl)c4)CC3)ccc21 | > 50 | 6.16 | –
9 | CC(=O)c1ccc(-c2cn(Cc3cccc(Cl)c3)nn2)cc1 | > 50 | – | –
10 | CN1Cc2cc(N3CCN(C(=O)c4cccc(Cl)c4)CC3)ccc2C1=O | > 50 | 6.06 | –
11 | O=C(c1cccc(Cl)c1)N1CCN(c2ccc(-c3ccno3)cc2)CC1 | 38.9 | – | –
12 | CC(=O)c1ccc(N2CCN(C(=O)c3ccc4c(c3)OCCCO4)CC2)cc1 | > 50 | – | –
13 | COc1cc(Cl)cc(C(=O)N2CCN(c3ccc(C(C)=O)cc3)CC2)c1 | > 50 | – | –
14 | COc1ccc(-c2ccc(N3CCN(C(=O)c4cccc(Cl)c4)CC3)cc2)nc1 | > 50 | – | –
15 | CC(=O)c1ccc(N2CCC(C(=O)c3ccc4c(c3)OCO4)CC2)cc1 | > 50 | – | –
16 | CC(=O)c1ccc(N2CCN(C(=O)c3cccc(Cl)c3)CC2)cc1 | 7.5 | 6.80 | –
17 | O=C1CCc2cc(N3CCN(C(=O)c4cccc(Cl)c4)CC3)ccc21 | 8.1 | 6.88 | –
18 | Cc1noc(-c2ccc(N3CCN(C(=O)c4cccc(Cl)c4)CC3)cc2)n1 | > 50 | – | –

Row | SMILES | MIC50 [1] [µM] | pKd [2] | MIC90 [1] [µM]
19 | CC(=O)c1ccc(N2CCN(C(=O)c3cc(Cl)cc(Cl)c3)CC2)cc1 | > 50 | – | –
20 | CCC(=O)N1CCN(c2ccc(C(C)=O)cc2)CC1 | > 50 | – | –
21 | COC(=O)c1ccc(N2CCN(C(=O)c3cccc(Cl)c3)CC2)cc1 | > 50 | – | –
22 | Cn1nnnc1-c1ccc(N2CCN(C(=O)c3cccc(Cl)c3)CC2)cc1 | > 50 | – | –
23 | C/C(=N\O)c1ccc(N2CCN(C(=O)c3cccc(Cl)c3)CC2)cc1 | > 50 | – | –
24 | CC(=O)c1ccc(N2CCN(C(=O)c3ccc4c(c3)OCO4)CC2)cc1 | 31.1 | 6.97 | > 50
25 | CC(=O)c1ccc(N2CCN(C(=O)c3cnn(C)c3)CC2)cc1 | > 50 | – | –
26 | CC(=O)c1ccc(N2CCN(C(=O)c3cncc(Cl)c3)CC2)cc1 | > 50 | – | –
27 | CCCC(=O)N1CCN(c2ccc(C(C)=O)cc2)CC1 | > 50 | – | –
28 | CC(=O)c1ccc(N2CCN(C(=O)c3ccc(Cl)c(Cl)c3)CC2)cc1 | 17.7 | – | –
29 | O=C1CCc2cc(N3CCN(C(=O)c4ccc5c(c4)OCO5)CC3)ccc21 | 2.8 | 7.13 | –
30 | O=C(c1cccc(Cl)c1)N1CCN(c2ccc(-c3ccccn3)cc2)CC1 | > 50 | – | –
31 | CC(=O)c1ccc(N2CCN(C(=O)CC(C)C)CC2)cc1 | > 50 | – | –
32 | CC(=O)c1ccc(N2CCC(C(=O)c3cccc(Cl)c3)CC2)cc1 | 9.2 | – | –
33 | CC(=O)c1ccc(-c2cn(Cc3cccc(Cl)c3)nn2)s1 | > 50 | – | –
34 | CC(=O)c1ccc(N2CCN(C(=O)c3cccc(Cl)c3)CC2)s1 | 7.6 | 6.49 | –
35 | CC(=O)c1cccc(N2CCN(C(=O)c3cccc(Cl)c3)CC2)c1 | > 50 | – | –

From ChEMBL document CHEMBL4011626, “Structure-Based Optimization of Pyridoxal 5'-Phosphate-Dependent Transaminase Enzyme (BioA) Inhibitors that Target Biotin Biosynthesis in Mycobacterium tuberculosis” (J Med Chem, 2017)
